Assay results from different studies.
Lines come from different studies, so protocols differ.
Target: Ephrin type-A receptor 6 (EPHA6, Homo sapiens, UniProt Q9UF33)
One construct used (Q9UF33 1-1036): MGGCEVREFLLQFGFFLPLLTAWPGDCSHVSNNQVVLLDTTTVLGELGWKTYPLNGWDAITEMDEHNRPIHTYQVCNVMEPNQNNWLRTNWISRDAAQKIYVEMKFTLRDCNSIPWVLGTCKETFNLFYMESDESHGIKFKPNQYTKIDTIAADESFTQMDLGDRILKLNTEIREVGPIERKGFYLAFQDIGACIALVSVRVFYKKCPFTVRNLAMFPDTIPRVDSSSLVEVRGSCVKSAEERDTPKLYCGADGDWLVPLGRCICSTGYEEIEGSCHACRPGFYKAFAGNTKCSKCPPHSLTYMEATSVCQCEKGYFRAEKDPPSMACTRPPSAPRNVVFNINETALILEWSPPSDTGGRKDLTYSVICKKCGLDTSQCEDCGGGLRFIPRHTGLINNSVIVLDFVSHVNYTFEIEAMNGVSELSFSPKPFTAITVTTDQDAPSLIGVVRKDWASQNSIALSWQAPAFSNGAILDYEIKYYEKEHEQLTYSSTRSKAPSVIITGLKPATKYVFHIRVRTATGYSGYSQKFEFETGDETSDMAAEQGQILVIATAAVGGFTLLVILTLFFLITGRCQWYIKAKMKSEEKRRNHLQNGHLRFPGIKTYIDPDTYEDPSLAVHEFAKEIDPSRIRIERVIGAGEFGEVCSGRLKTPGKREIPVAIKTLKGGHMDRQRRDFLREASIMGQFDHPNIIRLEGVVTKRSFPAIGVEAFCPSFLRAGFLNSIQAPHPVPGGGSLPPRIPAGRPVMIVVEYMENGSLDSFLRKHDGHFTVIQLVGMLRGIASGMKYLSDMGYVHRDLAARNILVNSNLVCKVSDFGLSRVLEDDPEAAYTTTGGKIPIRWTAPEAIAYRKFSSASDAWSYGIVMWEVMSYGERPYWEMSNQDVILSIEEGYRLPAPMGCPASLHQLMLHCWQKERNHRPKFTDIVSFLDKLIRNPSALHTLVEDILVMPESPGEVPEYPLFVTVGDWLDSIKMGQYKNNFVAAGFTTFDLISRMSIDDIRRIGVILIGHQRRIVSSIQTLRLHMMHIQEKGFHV

For `Cc1ccc(C(=O)Nc2ccc(CN3CCN(C)CC3)c(C(F)(F)F)c2)cc1C#Cc1cnc2cccnn12`, the remaining signal was 45% (cell-free assay; 23.5 nM).
With `CC(=O)Nc1c(C(C)=O)c(=O)n(C)c2nc(-c3ccc(Cl)cc3Cl)c(-c3ccc(Cl)cc3)cc12` the remaining binding was 100% (cell-free assay; competition with immobilised ligand; 1 µM).
For `Cc1sc(C(=O)NC2COC2)cc1-n1cc(NC(=O)Nc2c(F)cccc2Cl)cn1`, the remaining activity was 80.2% (enzyme activity; inhibitor; 10 µM).
With `CNC(=O)c1cc(Oc2ccc(NC(=O)Nc3ccc(Cl)c(C(F)(F)F)c3)cc2)ccn1` the remaining signal was 42% (cell-free assay; 0.5 µM).
`Nc1ncnc2occ(-c3ccc(NC(=O)Nc4cc(C(F)(F)F)ccc4F)cc3)c12` has a remaining signal of 0% (cell-free assay; 20 µM).
`CC/C(=N\NC(=O)NCc1cccc(O)c1)c1ccc(O)c(C)c1O` gave an inhibition of 1.5% (enzyme activity; inhibitor; 0.1 µM).
The remaining activity of `CC(C)(C)c1nc(-c2cccc(NS(=O)(=O)c3c(F)cccc3F)c2F)c(-c2ccnc(N)n2)s1` is reported as 72% (enzyme activity; inhibitor; radiometric; 1 µM).
For `O=C(Nc1cnn(-c2csc(C(=O)NC3COC3)c2)c1)Nc1ccccc1Cl`, the remaining activity was 99.5% (enzyme activity; inhibitor; 5 µM).
`CC(C)(C)c1nc2c(s1)c1nc(N)ncc1c1ccc(NS(=O)(=O)c3c(F)cccc3F)c(F)c12` has a remaining activity of 99% (enzyme activity; inhibitor; radiometric; 1 µM).
`CS(=O)(=O)N1CCCC(NC(=O)[C@H](CCC2CCCCC2)NC(=O)c2ccc(CNC(=O)c3cnc4ccccn34)cc2)C1` (stereo partly shown) has a remaining binding of 100% (cell-free assay; competition with immobilised ligand; 0.1 µM).
The remaining signal of `Oc1cccc(-c2nc(N3CCOCC3)c3oc4ncccc4c3n2)c1` is reported as 79% (cell-free assay; 0.5 µM).
`N#Cc1ccc(Nc2ccc3[nH]c(=O)[nH]c3c2)c(Cl)c1` has a remaining binding of 82% (cell-free assay; competition with immobilised ligand; 1 µM).
The remaining activity of `CC(C)(O)[C@H]1CC[C@H](Nc2ccc3ncc(-c4cccc(C(F)(F)F)c4)n3n2)CC1` is reported as 91.1% (enzyme activity; inhibitor; 1 µM).
